From ChEMBL document CHEMBL1137414, “3'-Substituted 7-halogenoindirubins, a new class of cell death inducing agents” (J Med Chem, 2006)

Experiments:
[1] = Inhibition of starfish CDK1/cyclin B in presence of 15 uM ATP; design: species or system Marthasterias glacialis
[2] = target: Cyclin-dependent kinase 5/CDK5 activator 1 (Homo sapiens, UniProt Q00535); experiment: (§1) Inhibition of mammalian CDK5/p25; type: protein-complex assay
In short: (§2)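 Recombinant CDK5 and p25, each expressed in E. coli as GST fusions and affinity-purified on glutathione agarose, mixed in equal amounts. Phosphate incorporation onto P81 paper read by scintillation counting, blank subtracted. Activity taken as % of uninhibited. IC50 from dose-response curves.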

SH-SY5Y [3] = experiment: Survival of human SH-SY5Y cells at 25 uM by MTS reduction assay; type: functional, cell-based; conditions: for viability at 25 µM: Homo sapiens, SH-SY5Y, read-out: Survival
In short: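 Viability was read by MTS reduction and expressed as percent of untreated cells, as the average ± SE of three independent measurements, representative of two independent experiments.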

[4] = target: Cyclin-dependent kinase 5/CDK5 activator 1 (Homo sapiens, UniProt Q00535+Q15078); experiment: as §1; type: protein-complex assay; in short: as §2
SH-SY5Y [5] = experiment: Death of human SH-SY5Y cells in presence of 20 uM Q-VD-OPh by MTS reduction assay; type: functional, cell-based; conditions: Homo sapiens, SH-SY5Y
SH-SY5Y [6] = experiment: Death of human SH-SY5Y cells at 25 uM after 48 hrs by LDH release assay; type: functional
In short: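 SH-SY5Y human neuroblastoma cells were grown in DMEM with 2 mM L-glutamine, antibiotics and 10% FCS at 37 °C under 5% CO2. […] Lactate dehydrogenase release was measured 48 h after addition and expressed as percent cell death.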

SH-SY5Y [7] = experiment: Death of human SH-SY5Y cells in absence of 20 uM Q-VD-OPh by MTS reduction assay; type: functional, cell-based; conditions: Homo sapiens, SH-SY5Y; read-out: IC50
SH-SY5Y [8] = experiment: Survival of human SH-SY5Y cells after 48 hrs by MTS reduction assay; type: functional, cell-based; conditions: Homo sapiens, SH-SY5Y, 48 h
SH-SY5Y [9] = experiment: Survival of human SH-SY5Y cells after 24 hrs by MTS reduction assay; type: functional, cell-based; conditions: Homo sapiens, SH-SY5Y, 24 h

Cyclin-dependent kinase 5/CDK5 activator 1 (Homo sapiens, UniProt Q00535), sequence (Q00535 whole entry, the tested form may be a part): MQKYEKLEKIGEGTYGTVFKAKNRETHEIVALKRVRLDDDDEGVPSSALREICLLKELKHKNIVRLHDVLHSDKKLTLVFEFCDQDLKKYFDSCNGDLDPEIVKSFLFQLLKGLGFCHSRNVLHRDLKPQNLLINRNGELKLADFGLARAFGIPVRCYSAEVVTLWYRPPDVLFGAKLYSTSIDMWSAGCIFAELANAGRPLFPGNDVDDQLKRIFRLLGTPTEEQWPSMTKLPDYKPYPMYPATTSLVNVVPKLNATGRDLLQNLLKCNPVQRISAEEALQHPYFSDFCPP
Cyclin-dependent kinase 5/CDK5 activator 1 (Homo sapiens, UniProt Q00535), sequence (Q15078 whole entry, further chain, the tested form may be a part): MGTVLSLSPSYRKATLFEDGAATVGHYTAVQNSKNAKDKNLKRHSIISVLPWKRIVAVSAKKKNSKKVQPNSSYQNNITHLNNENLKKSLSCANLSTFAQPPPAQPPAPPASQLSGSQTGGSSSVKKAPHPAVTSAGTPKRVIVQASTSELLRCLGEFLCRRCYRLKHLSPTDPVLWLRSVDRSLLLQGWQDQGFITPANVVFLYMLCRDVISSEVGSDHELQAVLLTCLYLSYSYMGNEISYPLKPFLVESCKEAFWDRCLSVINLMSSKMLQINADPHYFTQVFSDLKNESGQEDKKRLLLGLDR
Cyclin-dependent kinase 5/CDK5 activator 1 (Homo sapiens, UniProt Q00535+Q15078), sequence (Q00535 whole entry): as the sequence (Q00535 whole entry, the tested form may be a part) above
Cyclin-dependent kinase 5/CDK5 activator 1 (Homo sapiens, UniProt Q00535+Q15078), sequence (Q15078 whole entry): as the sequence (Q15078 whole entry, further chain, the tested form may be a part) above

Structure (SMILES)	IC50 [1] [µM]	IC50 [2] [µM]	viability at 25 µM (SH-SY5Y [3]) [%]	other results
CCN(CC)C(=O)O/N=C1/C(c2c(O)n(C)c3c(Br)cccc23)=Nc2ccccc21	> 10	> 10	105	
Oc1[nH]c2c(Br)cccc2c1C1=Nc2ccccc2/C1=N\OCCn1ccnc1				IC50 [4]: > 10 µM; Survival (SH-SY5Y [3]): 59%
CCN(CC)CCO/N=C1/C(c2c(O)[nH]c3c(Br)cccc23)=Nc2ccccc21				IC50 [4]: > 10 µM; Survival (SH-SY5Y [3]): 49%
CO/N=C1/C(c2c(O)n(C)c3c(F)cccc23)=Nc2ccccc21	> 10	> 100	107	
CCN(CC)C(=O)O/N=C1/C(c2c(O)[nH]c3c(Br)cccc23)=Nc2ccccc21	> 100	> 100	106	
CO/N=C1\C(c2c(O)[nH]c3ccccc23)=Nc2ccccc21	1.4	0.4	86	
O=C1C(c2c(O)[nH]c3c(Br)cccc23)=Nc2ccccc21	> 100	> 100	92	
Cn1c(O)c(C2=Nc3ccccc3C2=O)c2ccccc21	100		98	
CCN(CC)CCO/N=C1/C(c2c(O)n(C)c3c(Br)cccc23)=Nc2ccccc21.Cl	> 10	> 10		IC50 (SH-SY5Y [5]): > 25 µM; Activity (SH-SY5Y [6]): 58%; IC50 (SH-SY5Y [7]): 18 µM; Survival (SH-SY5Y [3]): 15%
CC(=O)O/N=C1\C(c2c(O)[nH]c3ccccc23)=Nc2ccccc21		0.7	36	
Cn1c(O)c(-c2[nH]c3ccccc3c2N=O)c2cccc(Br)c21	> 100	> 100	84	
Cn1c(O)c(C2=Nc3ccccc3/C2=N\OCCBr)c2cccc(Br)c21	> 10	> 10	99	
CO/N=C1/C(c2c(O)n(C)c3c(Cl)cccc23)=Nc2ccccc21	> 10	> 100	99	
Cn1c(O)c(-c2[nH]c3ccccc3c2N=O)c2cccc(F)c21	> 100	> 100	99	
Cn1c(O)c(-c2[nH]c3ccccc3c2N=O)c2ccccc21	73		100	
Cn1c(O)c(C2=Nc3ccccc3/C2=N\OCCn2ccnc2)c2cccc(Br)c21	> 10	> 10	85	
Oc1[nH]c2c(Br)cccc2c1C1=Nc2ccccc2/C1=N\OCCBr	> 100	25	87	
O=C1C(c2c(O)[nH]c3c(F)cccc23)=Nc2ccccc21	10	≥ 10	70	
CO/N=C1/C(c2c(O)[nH]c3c(Br)cccc23)=Nc2ccccc21	> 100	> 100	97	
O=Nc1c(-c2c(O)[nH]c3ccccc23)[nH]c2ccccc12 [INDIRUBIN-3-MONOXIME]			27	IC50 (SH-SY5Y [5]): > 25 µM; IC50 (SH-SY5Y [8]): 12 µM; Activity (SH-SY5Y [6]): 33%; IC50 (SH-SY5Y [9]): > 25 µM; IC50 (SH-SY5Y [7]): 13 µM
O=C1Nc2ccccc2/C1=C1/Nc2ccccc2C1=O [INDIRUBIN]			104	
CO/N=C1/C(c2c(O)n(C)c3c(Br)cccc23)=Nc2ccccc21	> 100	> 100	100	
Cn1c(O)c(C2=Nc3ccccc3C2=O)c2cccc(F)c21	> 10	> 100	101	
Cn1c(O)c(-c2[nH]c3ccccc3c2N=O)c2cccc(I)c21	> 100	> 100	74	

Structure (SMILES)	IC50 [1] [µM]	IC50 [2] [µM]	viability at 25 µM (SH-SY5Y [3]) [%]	other results
CO/N=C1/C(c2c(O)[nH]c3c(I)cccc23)=Nc2ccccc21	> 10	> 100	84	
Cn1c(O)c(C2=Nc3ccccc3C2=O)c2cccc(Cl)c21	> 10	> 100	94	
Cl.Cn1c(O)c(C2=Nc3ccccc3/C2=N\OCCN2CCOCC2)c2cccc(Br)c21	> 10	> 10	90	
O=C1C(c2c(O)[nH]c3c(I)cccc23)=Nc2ccccc21	> 10	> 100	96	
O=C1C(c2c(O)[nH]c3c(Cl)cccc23)=Nc2ccccc21	> 10	> 100	92	
O=Nc1c(-c2c(O)[nH]c3c(F)cccc23)[nH]c2ccccc12	1.5	0.51	46	
CC(=O)O/N=C1/C(c2c(O)[nH]c3c(I)cccc23)=Nc2ccccc21	> 10	> 100	67	
CC(=O)O/N=C1/C(c2c(O)[nH]c3c(Cl)cccc23)=Nc2ccccc21	> 10	> 100	89	
CO/N=C1/C(c2c(O)[nH]c3c(F)cccc23)=Nc2ccccc21	> 10	> 100	105	
CC(=O)O/N=C1/C(c2c(O)n(C)c3c(F)cccc23)=Nc2ccccc21	> 10	> 100	105	
CC(=O)O/N=C1/C(c2c(O)[nH]c3c(Br)cccc23)=Nc2ccccc21	> 100	> 100	61	
CC(=O)O/N=C1/C(c2c(O)n(C)c3c(I)cccc23)=Nc2ccccc21	> 10	> 100	82	
O=C1Nc2cc(Br)ccc2/C1=C1/Nc2ccccc2/C1=N\O [6BIO]			5	Activity (SH-SY5Y [6]): 80%
CO/N=C1/C(c2c(O)n(C)c3c(I)cccc23)=Nc2ccccc21	> 10	> 100	99	
Cn1c(O)c(C2=Nc3ccccc3C2=O)c2cccc(Br)c21	100	> 100	98	
Cl.Oc1[nH]c2c(Br)cccc2c1C1=Nc2ccccc2/C1=N\OCCN1CCOCC1	> 100	> 10		Survival (SH-SY5Y [3]): 76%
Cn1c(O)c(-c2[nH]c3ccccc3c2N=O)c2cccc(Cl)c21	> 100	> 100	94	
O=C1Nc2ccc(Br)cc2/C1=C1/Nc2ccccc2/C1=N\O [INDIRUBIN 2]	0.045	0.028	13	IC50 (SH-SY5Y [5]): 23 µM; IC50 (SH-SY5Y [8]): 12 µM; Activity (SH-SY5Y [6]): 59%; IC50 (SH-SY5Y [9]): 18 µM; IC50 (SH-SY5Y [7]): 13 µM
CC(=O)O/N=C1/C(c2c(O)n(C)c3c(Br)cccc23)=Nc2ccccc21	70	> 100	95	
O=Nc1c(-c2c(O)[nH]c3c(I)cccc23)[nH]c2ccccc12	66	77	64	
CC(=O)O/N=C1/C(c2c(O)[nH]c3c(F)cccc23)=Nc2ccccc21	15	> 100	39	
CC(=O)O/N=C1/C(c2c(O)n(C)c3c(Cl)cccc23)=Nc2ccccc21	> 10	> 100	96	
CO/N=C1/C(c2c(O)[nH]c3c(Cl)cccc23)=Nc2ccccc21	> 10	> 100	97	
Cn1c(O)c(C2=Nc3ccccc3C2=O)c2cccc(I)c21	> 10	> 100		Survival (SH-SY5Y [3]; sh-sy5y): 93%
